Active and inactive are the calls of the source. The rule behind the calls is not given here.
What was measured:
[1] = tested on: T-24; assay: Antiproliferative activity against human T24 cells by MTT assay; type: functional, cell-based
Procedure, shortened: (§1)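 Cell lines cultured in RPMI 1640 with 10% FBS. Viability read by MTT (5 mg/mL, 4 h at 37 °C), with formazan dissolved in DMSO and absorbance taken at 490 nm. Viability (%) = A490 treated / A490 control × 100. IC50 taken from dose-response curves, from three independent experiments each run in triplicate.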

[2] = tested on: HeLa; assay: Antiproliferative activity against human HeLa cells by MTT assay; type: functional, cell-based; procedure, shortened: as §1
[3] = tested on: NCI-H460; assay: Antiproliferative activity against human NCI-H460 cells by MTT assay; type: functional, cell-based; procedure, shortened: as §1
[4] = tested on: MGC-803; assay: Antiproliferative activity against human MGC803 cells by MTT assay; type: functional, cell-based; procedure, shortened: as §1
[5] = tested on: HepG2; assay: Antiproliferative activity against human HepG2 cells by MTT assay; type: functional, cell-based; procedure, shortened: as §1
[6] = tested on: T-24; assay: Effect on p53 protein expression in human T24 cells at 10 uM after 24 hrs by Western blot analysis; type: functional, cell-based
Procedure, shortened: (§2)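 T24 cells (3 × 10^5 per well) grown to 85–95% confluence, then exposed 24 h to 0–10 μM. Whole-cell extracts run on SDS-PAGE and blotted to nitrocellulose. Probed with the indicated antibodies and AP-linked anti-rabbit IgG, with ECL detection. Blots stripped and reprobed for β-actin as loading control.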

[7] = tested on: HepG2; assay: Antitumor activity against human HepG2 cells xenografted in BALB/C nude mouse assessed as tumor growth inhibition at 6 mg/kg, ip administered every 2 days for 16 days relative to control; type: functional; conditions: read-out: TGI
Procedure, shortened: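 Male BALB/C nude mice, 6 weeks old, given subcutaneous flank injection of 5 × 10^6 HepG2 cells; tumors of 80−200 mm3 randomized, n = 6/group. Dosing ip every other day, vehicle 5% DMSO in saline (v/v). Tumor length and width measured three times a week, volume V = lw2/2; growth inhibition expressed versus vehicle group. Body weight also recorded.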

[8] = tested on: T-24; assay: Effect on p53 expression in human T24 cells up to 10 uM after 24 hrs by Western blot analysis; type: functional, cell-based; procedure, shortened: as §2
[9] = target: Cellular tumor antigen p53 (Homo sapiens) (UniProt P04637); assay: Activation of p53 in human T24 cells assessed as p53 phosphorylation after 24 hrs by Western blot analysis; type: cell-based
Procedure, shortened: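 T24 cells, 3 × 10^5 per well, grown to 85−95% confluence, then exposed to 0−10 μM for 24 h. Whole-cell extracts in sample buffer run on SDS-polyacrylamide gels and transferred to nitrocellulose. Blots probed with primary antibodies and AP-linked anti-rabbit IgG, detected by ECL. Blots stripped and reprobed for β-actin as loading control.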

[10] = tested on: Escherichia coli; assay: Induction of DNA damage in Escherichia coli pBR322 DNA assessed as effect on mobility rate at 5 uM after 1 hr by DNA relaxation assay
Procedure, shortened: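 pBR322 plasmid DNA incubated 1 h with compound over 1−10 μM in 5 mM Tris-HCl, 50 mM NaCl, pH 7.2. Samples run on 1.5% agarose gel, stained with 0.5 μg·mL−1 ethidium bromide; conformation and migration rate compared with 1% DMSO plus plasmid (negative control) and ethidium bromide plus plasmid (positive control).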

Sequence of Cellular tumor antigen p53 (Homo sapiens) (P04637 whole entry, looked up): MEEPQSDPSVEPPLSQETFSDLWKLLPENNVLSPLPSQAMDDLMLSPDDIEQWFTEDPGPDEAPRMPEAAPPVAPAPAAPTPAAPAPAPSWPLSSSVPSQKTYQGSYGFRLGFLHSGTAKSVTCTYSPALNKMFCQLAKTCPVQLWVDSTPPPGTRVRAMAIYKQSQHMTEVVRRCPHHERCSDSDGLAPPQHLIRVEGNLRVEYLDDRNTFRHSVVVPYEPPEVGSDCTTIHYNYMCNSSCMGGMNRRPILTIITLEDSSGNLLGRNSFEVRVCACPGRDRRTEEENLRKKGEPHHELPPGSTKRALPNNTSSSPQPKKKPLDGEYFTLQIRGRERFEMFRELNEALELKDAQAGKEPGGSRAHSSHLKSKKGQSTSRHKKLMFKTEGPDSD

SMILES	IC50 [1] [µM]	IC50 [2] [µM]	IC50 [3] [µM]	IC50 [4] [µM]	IC50 [5] [µM]	Activity [6]	inhibition in vivo at 6 mg/kg [7] [%]	Activity [8]	Activity [9]	Activity [10]
Cc1ccc2nc3c4ccccc4c(NCCCN(C)C)nn3c(=O)c2c1	7.28	13.6	9.7	5.24	7.82					
CC(C)N(CCNc1nn2c(=O)c3cc(Br)ccc3nc2c2ccccc12)C(C)C	12.7	11.4	13.6	10.6	11.7					
CN(C)CCNc1nn2c(=O)c3ccccc3nc2c2ccccc12	7.47	13	12.1	8.71	10.2					
CCN(CC)CCNc1nn2c(=O)c3cc(Br)ccc3nc2c2ccccc12	10.7	8.81	5.06	7.26	2.99					
Cc1ccc2nc3c4ccccc4c(NCCCN4CCOCC4)nn3c(=O)c2c1	9.78	24.2	21.6	20.7	24.1					
CN1CCN(c2nn3c(=O)c4cc(Br)ccc4nc3c3ccccc23)CC1	77	73.5	43.7	40.4	41.1					
CN(C)CCNc1nn2c(=O)c3cc(Cl)ccc3nc2c2ccccc12	3.46	5.6	5.11	4.82	4.89					
CCOC(=O)CNc1nn2c(=O)c3cc(Br)ccc3nc2c2ccccc12	> 100	> 100	> 100	> 100	> 100					
O=c1c2cc(F)ccc2nc2c3ccccc3c(NCCCN3CCOCC3)nn12	18.8	60.6	52	79.1	45.1					
CN1CCN(c2nn3c(=O)c4cc(Cl)ccc4nc3c3ccccc23)CC1	30.7	> 100	70.4	66.1	57.6					
Cc1ccc2nc3c4ccccc4c(N4CCOCC4)nn3c(=O)c2c1	> 100	> 100	> 100	> 100	> 100					
CN(C)CCNc1nn2c(=O)c3cc(F)ccc3nc2c2ccccc12	4.62	7.92	7.49	6.6	4.68					
O=c1c2cc(Cl)ccc2nc2c3ccccc3c(NCCCN3CCOCC3)nn12	8.85	34.6	19.9	23.1	18.3					
CN1CCN(c2nn3c(=O)c4cc(F)ccc4nc3c3ccccc23)CC1	34.8	44.9	77.7	26.1	51.9					
COc1ccc(C2=N[C@H](c3ccc(Cl)cc3)[C@H](c3ccc(Cl)cc3)N2C(=O)N2CCNC(=O)C2)c(OC(C)C)c1						inactive				
CN1CCN(c2nn3c(=O)c4ccccc4nc3c3ccccc23)CC1	33.8	50.4	31.4	44.5	39.4					
CCOC(=O)CCNc1nn2c(=O)c3cc(Br)ccc3nc2c2ccccc12	> 100	> 100	> 100	> 100	> 100					
O=c1c2cc(Br)ccc2nc2c3ccccc3c(NCCN3CCCC3)nn12	6.43	3.71	6.84	4.15	5.21					

SMILES	IC50 [1] [µM]	IC50 [2] [µM]	IC50 [3] [µM]	IC50 [4] [µM]	IC50 [5] [µM]	Activity [6]	inhibition in vivo at 6 mg/kg [7] [%]	Activity [8]	Activity [9]	Activity [10]
CN(C)CCCNc1nn2c(=O)c3cc(F)ccc3nc2c2ccccc12	8.9	22.1	11.2	32.1	10.7					
CN(C)CCCNc1nn2c(=O)c3cc(Br)ccc3nc2c2ccccc12	3.25	7.13	5.48	3.35	2.2					
O=c1c2ccccc2nc2c3ccccc3c(NCCCN3CCOCC3)nn12	27.9	53.8	40.2	14.5	30.5					
Cc1ccc2nc3c4ccccc4c(NCCN(C)C)nn3c(=O)c2c1	2.12	3.41	5.69	5.65	4.97					
CC[C@@]1(O)C(=O)OCc2c1cc1n(c2=O)Cc2cc3cc(O)ccc3nc2-1 [HYDROXYCAMPTOTHECIN]	5.53	29.2	4.91	15.2	5.52		71.6			
O=c1c2cc(Br)ccc2nc2c3ccccc3c(NCCN3CCOCC3)nn12	10.8	8.8	7.85	9.9	11.3					
O=c1c2cc(F)ccc2nc2c3ccccc3c(N3CCOCC3)nn12	> 100	> 100	> 100	> 100	> 100					
O=c1c2cc(Br)ccc2nc2c3ccccc3c(NCCCN3CCOCC3)nn12	9.03	17.4	15.1	7.21	12.8					
O=c1c2ccccc2nc2c3ccccc3c(N3CCOCC3)nn12	> 100	> 100	> 100	> 100	92.3					
O=c1c2cc(Br)ccc2nc2c3ccccc3c(NCCN3CCCCC3)nn12	3.81	2.01	7.85	4.48	4.14					
CCCCNc1nn2c(=O)c3cc(Br)ccc3nc2c2ccccc12	> 100	> 100	> 100	> 100	> 100					
O=c1c2cc(Cl)ccc2nc2c3ccccc3c(N3CCOCC3)nn12	> 100	> 100	> 100	> 100	> 100					
CN(C)CCCNc1nn2c(=O)c3ccccc3nc2c2ccccc12	14.5	20.2	17	10.7	11.5			inactive	Dose-dependent effect	
CC[n+]1c(-c2ccccc2)c2cc(N)ccc2c2ccc(N)cc21										Active
Cc1ccc2nc3c4ccccc4c(N4CCN(C)CC4)nn3c(=O)c2c1	60.5	85	70.6	34.2	55.2					
CN(C)CCCNc1nn2c(=O)c3cc(Cl)ccc3nc2c2ccccc12	9.83	15.7	10.5	13.9	8.78					
O=c1c2cc(Br)ccc2nc2c3ccccc3c(N3CCOCC3)nn12	> 100	> 100	> 100	> 100	> 100					
